High-throughput results deposited in PubChem BioAssay by several laboratories.
A selection: hits, their analogues and other compounds. The true share with any hit is near 3%.
AI-2 QS modul = modulates the Vibrio harveyi AI-2 quorum sensing system. activity change, % at 7.5 µM. AID 2094. 300,000 tested, 0.4% active. Vibrio harveyi JMH597 AI-2 luminescence/OD600 ratio, 9 h; hits give low values; strain lacks LuxN and CqsS sensors; 0 = neutral-control median; in the data active = activity change below about -75%, passing the limit was not always enough;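 also: luminescence divided by OD600 gain over 9 h not by final OD600 alone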
HIF activator = HIF pathway transcriptional activation. U2OS HRE-luciferase reporter, luminescence; normalized: DMSO 0%, desferrioxamine 100%. activation, % at 7.5 µM (by protocol). 300,000 tested, 0.32% active;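 active = mean activation of at least 10% of the iron chelator positive control signal, with at least half of replicates also reaching 10%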
NRP1-CendR mod = NRP-1/CendR interaction modulation. FAM-RPARPAR peptide binding to NRP-1, fluorescence polarization. O14786. inhibition, % at 25 µM. 360,000 tested, 0.85% active;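 active = inhibition or corrected inhibition above about 18%, plus a signal ratio from 0.5 to 1.5, limit read from the data, passing the limit was not always enough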
Target sequence (O14786 whole entry, looked up): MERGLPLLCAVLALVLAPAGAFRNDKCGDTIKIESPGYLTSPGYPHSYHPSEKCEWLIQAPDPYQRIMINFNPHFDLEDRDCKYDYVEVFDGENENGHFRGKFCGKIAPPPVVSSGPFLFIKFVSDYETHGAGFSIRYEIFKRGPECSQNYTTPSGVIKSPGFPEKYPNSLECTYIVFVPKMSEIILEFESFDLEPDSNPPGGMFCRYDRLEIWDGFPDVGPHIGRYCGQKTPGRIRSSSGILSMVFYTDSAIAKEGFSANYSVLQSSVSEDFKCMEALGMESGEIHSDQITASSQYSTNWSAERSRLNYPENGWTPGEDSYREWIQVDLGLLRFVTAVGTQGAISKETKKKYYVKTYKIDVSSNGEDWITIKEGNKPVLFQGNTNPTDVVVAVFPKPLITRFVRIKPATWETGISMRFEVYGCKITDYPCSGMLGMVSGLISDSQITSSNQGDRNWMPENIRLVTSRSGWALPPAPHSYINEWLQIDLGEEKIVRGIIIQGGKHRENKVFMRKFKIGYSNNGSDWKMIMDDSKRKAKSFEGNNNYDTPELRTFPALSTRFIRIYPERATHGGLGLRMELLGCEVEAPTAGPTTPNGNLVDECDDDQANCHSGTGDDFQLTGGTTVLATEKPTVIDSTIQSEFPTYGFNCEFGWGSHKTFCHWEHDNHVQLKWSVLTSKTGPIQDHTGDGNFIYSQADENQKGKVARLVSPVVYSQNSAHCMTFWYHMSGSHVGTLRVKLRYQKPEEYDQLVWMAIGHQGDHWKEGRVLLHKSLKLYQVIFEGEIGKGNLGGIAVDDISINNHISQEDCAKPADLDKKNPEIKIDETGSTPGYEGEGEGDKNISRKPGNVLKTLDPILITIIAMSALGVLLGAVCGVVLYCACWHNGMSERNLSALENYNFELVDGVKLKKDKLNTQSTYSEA
V-ATPase pH = yeast V-ATPase proton transport regulation by pHLuorin. 350,000 tested, 0.37% active. response, % at 10 µM. S. cerevisiae, pHLuorin cytosolic pH fluorescence; in the data active = response mostly above about 7.3%, no sharp cut-off; inactive = mostly below about 5.4%; also: actives read high
T cruzi inh = T. cruzi replication inhibition. T. cruzi beta-gal in NIH3T3, luminescence, 90 h. inhibition, % (concentration not given with the values). 300,000 tested, 1.4% active. AID 1885;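 active = mean inhibition across valid replicates above about 55%, limit read from the data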;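 also: signal also drops with host cell toxicity which is not excluded here; 0% = plate median of DMSO wells and 100% = zero luminescence signal; higher percent means less beta-gal luminescence so fewer parasites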
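Material: NIH/3T3 host cells with β-galactosidase reporter T. cruzi; Input: 5,000 host fibroblasts per well; Medium: DMEM, 2% fetal bovine serum; Compound: 50 nL DMSO compound solution per well; Schedule: 3 h host attachment, then at least 90 h co-culture; Detection: luminescent β-galactosidase signal after 60 min lysis.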
Yeast superoxide = yeast age-related superoxide inhibition as caloric restriction mimetic; S. cerevisiae aged cells, superoxide DHE fluorescence; hits give low values; superoxide response (% of plate mean), % at 10 µM; 330,000 tested, 0.18% active;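 active = superoxide response under a set limit, about three screen SD below normal, cut at about 65% in these data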;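 also: yeast aged for seven days with compound at 30 °C before DHE staining; 100% = average MFI of all compound-treated wells on the plate with controls excluded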
Numbers without * were called inactive; i = inactive; . = no result shown; ! = not active in a repeat.

SMILES | AI-2 QS modul | HIF activator | NRP1-CendR mod | V-ATPase pH | T cruzi inh | Yeast superoxide
CC(=O)N1CCN(C(=O)c2cc3ccccc3o2)CC1 | 10 | 0 | 10 | 2 | -12 | 84
COc1cc(/C=C2/C(=N)N3C(=NC2=O)SN=C3S(=O)(=O)C(C)C)ccc1OC(=O)c1ccco1 | 29 | 4 | -162 | -2 | -22 | 83
NNC(=O)c1[nH]c2ccc([N+](=O)[O-])cc2c1-c1ccccc1 | 37 | 1 | 24* | 2 | -3 | 99
CC1(C(=O)NCC2CC2)Cc2c(-c3cccc(C(F)(F)F)c3)ccnc2O1 (centres undefined) | . | . | 35* | . | . | .
CSCC(=O)N1CCCC(CO)(CCCc2ccccc2)C1 (centres undefined) | 18 | 0 | 11 | 1 | -14 | 91
CCc1ccc(C(=O)COC(=O)c2n[nH]c3ccccc23)cc1 | -78* | 1 | -3 | -3 | -2 | 99
CCOC(=O)n1c(=O)n(Cc2ccc(OC)cc2)c2ccccc21 | 25 | 0 | -8 | -1 | -15 | 87
CCOc1cc(/C=N/NC(=O)C(C)Sc2ccccn2)ccc1O (centres undefined) | 19 | -1 | 0 | 2 | -14 | 100
CCN(CC(=O)NCc1cccs1)S(=O)(=O)c1ccc(C(C)C)cc1 | 3 | 0 | 32* | 5 | 10 | 113
CC(=O)Cn1ncc(Br)c(Br)c1=O | 2 | -8 | 0 | -1 | 56* | .
COc1ccc(C(=O)C2CCCN(Cc3c(C)[nH]c4ccccc34)C2)c(OC)c1 (centres undefined) | 3 | -1 | . | . | 62* | 99
Cc1cc(=O)[nH]c(N2CCN(C(c3ccccc3)c3ccccc3)CC2)n1 | 18 | 0 | 1 | 19* | 4 | 97
O=C(Nc1ccc(S(=O)(=O)Nc2ncccn2)cc1)c1cccc(Br)c1 | 1 | 0 | -13 | -4 | 4 | 94
C(=N\Nc1nncc2ccccc12)/c1ccccn1 | 6 | 2 | -1 | 2 | 0 | 80
COc1ccccc1OCCNC(=O)C1CC(=O)N(c2ccccc2OC)C1 (centres undefined) | . | . | 11 | -4 | . | 92
O=C(NNc1nc2cc3c(cc2s1)OCO3)c1cccc(F)c1 | -88* | 2 | -6 | 0 | -3 | 99
CCc1n[nH]c(=S)n1/N=C/c1cc(OC)cc([N+](=O)[O-])c1O | 36 | -1 | 47* | -5 | 68* | 90
CCc1nc2ccc(C(=O)N(C)CCCN(C)C)cn2c1N(C)CCCc1ccccc1 | . | . | -4 | . | . | .
CCn1c(=O)c(CCC(=O)NCC2CCCO2)c(C)c2c(C)nn(-c3ccc(C)cc3)c21 (centres undefined) | 9 | 0 | -7 | -2 | -9 | 109
CC(C)(C)c1cc(O)c(C(C)(C)C)cc1O | 14 | -1 | . | . | 10 | 52*
O=C(Nc1ccc(Cl)cc1)N(Cc1cccnc1)Cc1ccco1 | 16 | 0 | 9 | -2 | 61* | 99
O=C(NCC1CCCO1)C(c1cccs1)N(Cc1ccccc1Cl)C(=O)c1ccc(-c2ccccc2)[nH]1 (centres undefined) | 25 | -25 | -3 | 2 | 74* | 113
Fc1ccc(NC(=S)Nc2ccc(F)c(Cl)c2)cc1Cl | 11 | 3 | -3 | 0 | 35 | 104
N#CCCN1CCNCC1 | 7 | 0 | 34* | -3 | -24 | 104
Cc1c(O[C@@H]2O[C@H](CO)[C@@H](O)[C@H](O)[C@H]2O)c(CO)c(O[C@@H]2O[C@H](CO)[C@@H](O)[C@H](O)[C@H]2O)c2c1O[C@@H](c1ccccc1)C[C@@H]2O | . | . | 5 | -1 | . | 103
SMILES | AI-2 QS modul | HIF activator | NRP1-CendR mod | V-ATPase pH | T cruzi inh | Yeast superoxide
Cc1ccc(NC(=O)COC(=O)c2cccnc2Cl)cc1S(=O)(=O)N1CCOCC1 | . | . | 14 | -5 | . | 109
O=C(CCSCc1ccc(Cl)cc1)NCCc1ccccc1 | 13 | 0 | -1 | -3 | -1 | 113
COc1ccc(Nc2nc3c(C)cccc3cc2C#N)cc1 | 13 | 1 | 38* | 1 | 12 | 105
CN1CCC(N2CCN(C3CN(C4CCCC4)S(=O)(=O)C3)CC2)CC1 (centres undefined) | . | . | 0 | . | . | .
Cc1ccc(-n2c(SCC(=O)N/N=C/c3ccccc3C(=O)O)nnc2-c2ccccc2)cc1 | 9 | 0 | 2 | 1 | -1 | 99
O=C(O)Cn1ncn(-c2ccc(OC(F)(F)F)cc2)c1=O | 12 | 0 | 26* | 0 | -19 | 104
O=C(CNC(=O)c1ccccc1)N/N=C/c1ccc([N+](=O)[O-])o1 | -16 | 0 | -1 | -3 | 59* | 106
O=C(Nc1ccccc1)Nc1ccccc1 | . | . | -2 | -2 | . | .
CCCCCCSc1ccc(-c2nc3ccc(Cl)cn3c2NCCCC)cc1OC | . | . | 13 | -3 | . | 98
COc1cc2c(C#N)c(N3CCCC3)nc(N)c2c(N)n1 | 17 | 0 | 30*! | 0 | 16 | 96
COc1cc2c(cc1OC)[C@@H]1Cc3ccc(OC)c(OC)c3CN1CC2 | 19 | 0 | 0 | -4 | 56* | 81
C/C(=N\NC(=O)CC#N)c1ccc(Oc2ccccc2)cc1 | 7 | -1 | 20 | 2 | 5 | 99
Cc1ccc(S(=O)(=O)N2CCCCC2)cc1NC(=O)CSc1nnc(C2CC2)n1N | . | . | 0 | -2 | . | 109
O=C(NC1CCCC1)C(c1ccncc1)N(CCCN1CCOCC1)C(=O)c1ccc(-c2ccccc2)[nH]1 (centres undefined) | 33 | 0 | 14 | -3 | 35 | 93
Cn1ncc(SCc2ccccc2)c(Cl)c1=O | 17 | 1 | 6 | 7 | -47 | 92
Cc1cc(C)c(OCCCCN(C)C)c(Br)c1 | 15 | 0 | -12 | 1 | 70* | 98
C(#Cc1ccccc1)C[N+]1(CC#Cc2ccccc2)CCCCC1 | 7 | 0 | 5 | -4 | 66* | 93
Oc1c(C(c2ccccc2)N2CCOCC2)ccc2ccccc12 (centres undefined) | . | . | 20 | 4 | . | .
CC1=CC(C)(C)n2c(O)c(N=N)c3c(C)ccc1c32 | 4 | -1 | -5 | -4 | 1 | 96
Cc1ccc(C(C)C)c(OCc2nn(CC(=O)c3ccc(Cl)cc3)c3[n+]2CCCCC3)c1 | 36 | -1 | -32 | 1 | 86* | 101
COc1cc(C(=O)N2CCCCC2c2cc(C(=O)N3CCOCC3)no2)cc(OC)c1C (centres undefined) | . | . | 6 | . | . | .
Cc1cccc(NC(=O)CCN2C(=O)C3C4CCC(C4)C3C2=O)c1C (centres undefined) | 20 | . | -4 | 0 | -2 | 101
O=C(COc1ncnc2cc([N+](=O)[O-])ccc12)NC(=O)NC1CCCCC1 | 26 | 0 | -10 | 0 | 67* | 122
